This is an account of results in ChEMBL document CHEMBL1154772, “Synthesis and in vitro evaluation of N-substituted maleimide derivatives as selective monoglyceride lipase inhibitors” (J Med Chem, 2009).

Molecules are shown by their SMILES. Activity calls are given as the source filed them. The calls are words filed in the database; no cut-off is given here.

The target in assay [1] is T1, Fatty-acid amide hydrolase 1 (Homo sapiens, UniProt O00519).
T1 sequence (O00519 whole entry): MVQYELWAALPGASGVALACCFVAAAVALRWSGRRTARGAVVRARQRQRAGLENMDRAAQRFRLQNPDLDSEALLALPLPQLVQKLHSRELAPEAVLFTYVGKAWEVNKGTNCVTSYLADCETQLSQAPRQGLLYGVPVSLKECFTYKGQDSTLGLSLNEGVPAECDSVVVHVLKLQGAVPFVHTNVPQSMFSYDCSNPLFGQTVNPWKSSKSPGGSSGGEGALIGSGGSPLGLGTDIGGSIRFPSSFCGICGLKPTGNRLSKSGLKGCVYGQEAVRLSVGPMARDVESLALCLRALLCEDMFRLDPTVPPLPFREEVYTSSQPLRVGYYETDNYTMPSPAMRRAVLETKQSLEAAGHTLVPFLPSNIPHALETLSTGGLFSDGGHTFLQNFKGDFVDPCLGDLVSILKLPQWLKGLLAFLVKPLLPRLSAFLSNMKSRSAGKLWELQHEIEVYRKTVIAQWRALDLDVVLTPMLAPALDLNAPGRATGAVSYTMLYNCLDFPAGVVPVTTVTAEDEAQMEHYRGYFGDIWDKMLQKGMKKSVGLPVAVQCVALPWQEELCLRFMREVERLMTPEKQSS
Kind of assay: Inhibition of human FAAH. An outline of the steps: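 Recombinant human FAAH in Tris-HCl pH 7.4 added on ice to compound or DMSO. [3H]anandamide (2 μM final) in Tris-HCl with 0.1% BSA, 10 min at 37 °C. Stopped on ice with methanol-chloroform 1:1, centrifuged 850g 5 min 4 °C. Released [3H]ethanolamine in aqueous layer counted by scintillation, buffer blanks subtracted.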

The species named for another assay is Homo sapiens. Kind of assay: Selectivity ratio of IC50 for human FAAH to IC50 for human MGL. Put shortly: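 Ratio of IC50 against human FAAH ([3H]anandamide hydrolysis) to IC50 against purified human MGL ([3H]-2-OG hydrolysis), each from three independent experiments in duplicate.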
For assay [2], the target named is T2, Monoglyceride lipase (Homo sapiens) (UniProt Q99685).
T2 sequence (whole entry): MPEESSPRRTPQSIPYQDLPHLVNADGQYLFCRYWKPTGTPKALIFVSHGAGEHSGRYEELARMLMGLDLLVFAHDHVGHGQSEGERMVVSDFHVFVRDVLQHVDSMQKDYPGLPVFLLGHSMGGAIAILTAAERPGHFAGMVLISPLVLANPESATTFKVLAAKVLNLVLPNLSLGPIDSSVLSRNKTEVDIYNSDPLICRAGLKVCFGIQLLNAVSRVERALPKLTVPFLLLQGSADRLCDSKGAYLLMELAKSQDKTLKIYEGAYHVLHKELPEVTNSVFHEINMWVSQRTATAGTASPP
Kind of assay: Displacement of [3H]2-OG from human MGL at 2 uM treated for 30 mins before addition of 2-OG by liquid scintillation counting. An outline of the steps: (§1)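 Purified recombinant human MGL (5 ng, 50 mM Tris pH 8.0, 0.1% BSA) preincubated with inhibitor (16 μM or 2 μM) at room temperature for 0, 15 or 30 min. Then [3H]-2-OG (10 μM final) added, 10 min at 37 °C. Stopped with ice-cold methanol-chloroform 1:1, centrifuged, aqueous-phase radioactivity counted by liquid scintillation. No-enzyme blanks subtracted. Mean of three experiments in duplicate.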

For assay [3], the target named is T1, Fatty-acid amide hydrolase 1. Kind of assay: Displacement of [3H]ethanolamine from human recombinant FAAH by liquid scintillation counting. An outline of the steps: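 Recombinant human FAAH in Tris-HCl pH 7.4 added on ice to compound or DMSO. [3H]anandamide (2 μM final) in Tris-HCl with 0.1% BSA, 10 min at 37 °C. Stopped on ice with methanol-chloroform 1:1, centrifuged 850g 5 min 4 °C. Released [3H]ethanolamine in aqueous layer counted by scintillation, buffer blanks subtracted. Three independent experiments in duplicate; 1 mM single-point where no IC50.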

Assay [4] has as its target T2, Monoglyceride lipase (Homo sapiens). Kind of assay: Inhibition of [3H]2-OG binding to human MGL at 40 times IC50 treated for 1 hr before addition of 2-OG by liquid scintillation counting.
For assay [5] the target is unchanged. Kind of assay: Displacement of [3H]2-OG from human MGL at 2 uM treated for 15 mins before addition of 2-OG by liquid scintillation counting. An outline of the steps: as §1
For assay [6], the target named is T3, Monoglyceride lipase (Homo sapiens, UniProt Q99685).
T3 sequence (Q99685 whole entry): T2 sequence (whole entry)
Briefly: Displacement of [3H]2-OG from human MGL by liquid scintillation counting. An outline of the steps: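 Purified recombinant human MGL (5 ng) in 50 mM Tris pH 8.0, 0.1% BSA with compound or DMSO vehicle. [3H]-2-OG (10 μM) hydrolysis run 10 min at 37 °C, stopped with ice-cold methanol-chloroform 1:1. Aqueous-phase radioactivity read by liquid scintillation, no-enzyme blanks subtracted. IC50 from three independent experiments in duplicate; single-point inhibition at 1 mM where no IC50.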
A general note: In a radioligand displacement assay an active substance lowers the binding of a labelled ligand.

Assay [7] addresses T3, Monoglyceride lipase. Briefly: Inhibition of human MGL. An outline of the steps: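 Purified recombinant human MGL (5 ng) in 50 mM Tris pH 8.0, 0.1% BSA with compound or DMSO vehicle. [3H]-2-OG (10 μM) hydrolysis run 10 min at 37 °C, stopped with ice-cold methanol-chloroform 1:1. Aqueous-phase radioactivity read by liquid scintillation, no-enzyme blanks subtracted.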
In assay [8] the target is T2, Monoglyceride lipase (Homo sapiens). Kind of assay: Displacement of [3H]2-OG from human MGL at 16 uM treated for 30 mins before addition of 2-OG by liquid scintillation counting. An outline of the steps: as §1
Assay [9] shares this target. Briefly: Displacement of [3H]2-OG from human MGL at 16 uM treated for 15 mins before addition of 2-OG by liquid scintillation counting. An outline of the steps: as §1
Assay [10] shares this target. Briefly: Inhibition of [3H]2-OG binding to human MGL at 20 times IC50 treated for 1 hr before addition of 2-OG by liquid scintillation counting.

The molecule `O=C(Nc1cccc(-c2ccccc2)c1)OC1CCCCC1` gave an IC50 in [1] of 5.65 µM. For the same molecule, in the assay filed under Homo sapiens, the Ratio IC50 was found to be 0.57.

For `O=C1C=CC(=O)N1Cc1ccc(CN2C(=O)C=CC2=O)cc1`, the outcome in assay [2] and in [5] was Active. The IC50 in assay [3] was 16.6 µM; at Monoglyceride lipase [6], 1.7 µM. The Ratio IC50 in the assay listed under Homo sapiens turned out to be 10. The same molecule gave an inhibition in [4] of 69%.

Regarding `CCCCC/C=C\C/C=C\C/C=C\C/C=C\CCCCN1C(=O)C=CC1=O`, the figures for the IC50 (against Monoglyceride lipase [7]; in assay [1]) were 1.12 µM and 2.18 µM, respectively. Moreover, the Ratio IC50 in the assay listed under Homo sapiens is 1.95. In assay [4], this molecule showed an inhibition of 69%.

With `O=C1C=CC(=O)N1c1ccccc1`, the half-inhibitory concentration (IC50) in [3] was determined as 229 µM; at Monoglyceride lipase [6] it was 15.9 µM. In addition, the result in assay [8] and in [9] was Active.

Turning to `CCCCC/C=C\C/C=C\C/C=C\C/C=C\CCCC(=O)C(F)(F)F` [ARACHIDONYL TRIFLUOROMETHYLKETONE], the IC50 against Monoglyceride lipase [7] was 6.31 µM. Moreover, in the assay listed under Homo sapiens, the Ratio IC50 stood at 0.002. In [10], this molecule gave an inhibition of 26%.

As usually defined, the IC50 is the concentration needed to halve the response being measured. The term inhibition denotes the relative decrease from the control value, in per cent. A higher inhibition goes with strong suppression.
